Results on 21 compounds are retold here after BindingDB's records for doi:10.1016/j.ejmech.2019.111920 (Jagiellonian University Medical College, 2020).

This assay addresses T1, Sodium- and chloride-dependent GABA transporter 2 (Mus musculus, UniProt P31649).
T1 sequence (P31649 whole entry): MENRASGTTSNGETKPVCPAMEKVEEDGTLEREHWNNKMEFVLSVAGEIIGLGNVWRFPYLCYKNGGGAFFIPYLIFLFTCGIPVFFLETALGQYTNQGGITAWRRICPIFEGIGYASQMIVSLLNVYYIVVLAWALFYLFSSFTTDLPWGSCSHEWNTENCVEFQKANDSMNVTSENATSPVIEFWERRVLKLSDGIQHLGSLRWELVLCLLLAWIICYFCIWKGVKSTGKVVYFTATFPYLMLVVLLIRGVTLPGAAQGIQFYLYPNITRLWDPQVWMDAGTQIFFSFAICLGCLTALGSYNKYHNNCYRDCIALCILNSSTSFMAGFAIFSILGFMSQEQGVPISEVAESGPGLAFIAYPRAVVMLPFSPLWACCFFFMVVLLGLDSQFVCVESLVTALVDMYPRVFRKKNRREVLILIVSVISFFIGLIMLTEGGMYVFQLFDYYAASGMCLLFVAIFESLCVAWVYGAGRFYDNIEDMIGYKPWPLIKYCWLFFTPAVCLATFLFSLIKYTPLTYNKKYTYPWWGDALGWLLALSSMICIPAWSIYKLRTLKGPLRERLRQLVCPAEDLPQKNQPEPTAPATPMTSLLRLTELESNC
The experiment in a line: Inhibition of mouse GAT2 expressed in HEK293 cell line assessed as inhibition of [3H]GABA uptake measured after 35 mins by liquid scintillation method. The procedure, abridged: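 [3H]GABA uptake assay at each mGAT subtype, with screening at 100 µM inhibitor. […] Otherwise, the remaining uptake at 100 µM is reported as a percentage. Values without SEM come from a single triplicate experiment.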
As to `O=C(O)C1=CCCN(CCON=C(c2ccccc2)c2ccccc2)C1`, the IC50 was 631 µM.
For the compound `NCC(O)C(=O)O` (stereo unspecified), the IC50 is 229 µM.
As for `Cc1ccsc1C(=CCCN(C)C(CCO)C(=O)NCc1ccccc1)c1sccc1C` (stereo unspecified), the figure is 20.4 µM; as for `Cc1ccsc1C(=CCCN(C)C(CCO)C(=O)NCc1ccccc1Cl)c1sccc1C` (stereo unspecified), 10.5 µM; as for `Cc1ccsc1C(=CCCN(C)C(CCO)C(=O)NCc1ccc(F)cc1)c1sccc1C` (stereo unspecified), 5.62 µM.
Turning to `Cc1ccc(CNC(=O)C(CCO)N(C)CCC=C(c2sccc2C)c2sccc2C)cc1` (stereo unspecified), the IC50 stood at 9.77 µM.
For the compound `Cc1ccsc1C(=CCCN(C)C(CCO)C(=O)NCc1ccc(F)cc1F)c1sccc1C` (stereo unspecified), the IC50 was 10 µM.
As to `Cc1ccsc1C(=CCCN(C)C(CC(C)O)C(=O)NCc1ccccc1)c1sccc1C` (stereo unspecified), the IC50 was determined as 8.91 µM.
Turning to `Cc1ccsc1C(=CCCN(C)C(CC(C)O)C(=O)NCc1ccccc1Cl)c1sccc1C` (stereo unspecified), the IC50 was determined as 10.4 µM.
For `Cc1ccsc1C(=CCCN(C)C(CC(C)O)C(=O)NCc1ccc(Cl)cc1)c1sccc1C` (stereo unspecified), the IC50 amounted to 10.5 µM.
As for `Cc1ccsc1C(=CCCN(C)C(CC(C)O)C(=O)NCc1ccc(F)cc1)c1sccc1C` (stereo unspecified), the figure is 26.3 µM; as for `Cc1ccc(CNC(=O)C(CC(C)O)N(C)CCC=C(c2sccc2C)c2sccc2C)cc1` (stereo unspecified), 17 µM.
In the case of `Cc1ccsc1C(=CCCN(C)C(CCN)C(=O)NCc1ccccc1)c1sccc1C` (stereo unspecified), the IC50 was found to be 5.5 µM.
As for `Cc1ccc(CNC(=O)C(CCN)N(C)CCC=C(c2sccc2C)c2sccc2C)cc1` (stereo unspecified), the IC50 came to 7.76 µM.
The same measure for `CC(=O)NCCC(C(=O)NCc1ccccc1Cl)N(C)CCC=C(c1sccc1C)c1sccc1C` (stereo unspecified): 4.47 µM; for `O=C(O)C1=CCCN(CCO/N=C/c2ccccc2-c2ccc(Cl)cc2Cl)C1`: 49 µM.
Take `Cc1ccsc1C(=CCCN(C)C(CO)C(=O)NCc1ccccc1)c1sccc1C` (stereo unspecified): the IC50 came to 30.9 µM.
The same measure for `Cc1ccsc1C(=CCCN(C)C(CO)C(=O)NCc1ccc(Cl)cc1)c1sccc1C` (stereo unspecified): 15.8 µM.
Take `Cc1ccsc1C(=CCCN(C)C(CO)C(=O)NCc1ccc(F)cc1)c1sccc1C` (stereo unspecified): the IC50 turned out to be 22.4 µM.
`Cc1ccc(CNC(=O)C(CO)N(C)CCC=C(c2sccc2C)c2sccc2C)cc1` (stereo unspecified): the IC50 is 24 µM.
Consider `Cc1ccsc1C(=CCCN(C)C1CCc2onc(O)c2C1)c1sccc1C` (stereo unspecified), for which the IC50 came to 25.7 µM.
